Measured values as given in ChEMBL document CHEMBL2346593, “Novel adamantyl cannabinoids as CB1 receptor probes” (J Med Chem, 2013).
Calls of active or inactive are those of the source.

What was measured:
[1] = Selectivity ratio of Ki for human CB2 receptor to Ki for rat CB1 receptor
Cannabinoid receptor 1 [2] = molecular target: Cannabinoid receptor 1 (Rattus norvegicus, UniProt P20272); assay: Displacement of [3H]CP-55940 from rat CB1 receptor expressed in rat brain membrane by competitive binding assay; assay type: cell membranes
[3] = Selectivity ratio of Ki for mouse CB2 receptor to Ki for rat CB1 receptor
Cannabinoid receptor 2 [4] = molecular target: Cannabinoid receptor 2 (Homo sapiens, UniProt P34972); assay: Displacement of [3H]CP-55940 from human CB2 receptor expressed in HEK293 cell membrane by competitive binding assay; assay type: cell membranes
Procedure, shortened: (§1)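 Competition-equilibrium binding against [3H]CP-55,940 in rat brain membranes (CB1), mouse spleen membranes (mCB2), or membranes of HEK293 cells expressing hCB2. IC50 was obtained by nonlinear regression and converted to Ki. Ki is the mean of three independent experiments, each run in duplicate.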

Cannabinoid receptor 2 [5] = molecular target: Cannabinoid receptor 2 (Mus musculus, UniProt P47936); assay: Displacement of [3H]CP-55940 from mouse CB2 receptor expressed in mouse spleen membrane by competitive binding assay; assay type: cell membranes; procedure, shortened: as §1
Rattus norvegicus [6] = assay: Hypothermic effect in Sprague-Dawley rat assessed as decrease in core body temperature at 10 mg/kg; assay type: functional
Procedure, shortened: (§2)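 Female Sprague-Dawley rats (n = 5–7/group), minimally restrained and isolated, each with a thermistor probe inserted 7 cm and taped to the tail. Two baselines were taken 15 min apart, then sc injection (20% ethanol/20% emulphor/60% saline diluted with saline, 1.0 mL/kg). Temperature was read every 30 min for 3 h, then hourly to 6 h, as change from mean baseline.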

Cannabinoid receptor 1 [7] = molecular target: Cannabinoid receptor 1 (Homo sapiens, UniProt P21554); assay: Agonist activity at human CB1 receptor transfected in human U2OS cells assessed as beta-arrestin2-GFP aggregation after 40 mins; assay type: cell-based
Rattus norvegicus [8] = assay: Antinociceptive activity in Sprague-Dawley rat assessed as increase in tail-flick latency period at 0.1 to 10 mg/kg, sc after 6 hrs by tail-flick test; assay type: functional, organism-based
Procedure, shortened: (§3)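 Female Sprague-Dawley rats (235–350 g; n = 5–7/group), retested at least 7 days apart. Compound was dissolved in 20% ethanol/20% emulphor/60% saline, diluted with saline, and given sc at 1.0 mL/kg. Radiant-heat tail-flick latency was measured over 6 h with a 6 s cutoff. %MPE = 100 × (test − baseline)/(6 − baseline). Dose-effect curves used each rat's maximum effect.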

Rattus norvegicus [9] = assay: Antinociceptive activity in Sprague-Dawley rat assessed as increase in tail-flick latency period at 0.1 to 10 mg/kg, sc after 60 to 120 mins by tail-flick test; assay type: functional, organism-based; procedure, shortened: as §3
Rattus norvegicus [10] = assay: Hypothermic effect in Sprague-Dawley rat assessed as decrease in core body temperature at 1 mg/kg, sc measured over 6 hrs; assay type: functional; settings: route subcutaneous; procedure, shortened: as §2
Rattus norvegicus [11] = assay: Antinociceptive activity in Sprague-Dawley rat assessed as increase in tail-flick latency period at 1 mg/kg, sc by tail-flick test; assay type: functional, organism-based; parameters: dose 1 mg/kg; procedure, shortened: as §3
Rattus norvegicus [12] = assay: Hypothermic effect in sc dosed Sprague-Dawley rat assessed as decrease in core body temperature after 60 mins to 6 hrs; assay type: functional, organism-based; procedure, shortened: as §2

Sequence of Cannabinoid receptor 1 (Rattus norvegicus, UniProt P20272) (P20272 whole entry): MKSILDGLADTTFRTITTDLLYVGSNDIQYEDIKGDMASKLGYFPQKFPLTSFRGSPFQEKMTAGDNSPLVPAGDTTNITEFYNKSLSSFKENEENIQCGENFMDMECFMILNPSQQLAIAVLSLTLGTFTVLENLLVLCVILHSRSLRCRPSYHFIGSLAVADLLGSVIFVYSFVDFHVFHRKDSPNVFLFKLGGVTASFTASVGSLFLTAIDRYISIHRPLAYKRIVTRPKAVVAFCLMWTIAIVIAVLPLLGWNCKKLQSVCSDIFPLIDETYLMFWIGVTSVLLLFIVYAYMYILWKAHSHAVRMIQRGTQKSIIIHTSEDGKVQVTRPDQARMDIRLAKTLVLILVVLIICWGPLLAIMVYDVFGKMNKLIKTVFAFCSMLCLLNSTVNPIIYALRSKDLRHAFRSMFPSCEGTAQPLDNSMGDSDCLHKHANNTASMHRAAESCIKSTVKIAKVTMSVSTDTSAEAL
Sequence of Cannabinoid receptor 1 (Homo sapiens, UniProt P21554) (P21554 whole entry): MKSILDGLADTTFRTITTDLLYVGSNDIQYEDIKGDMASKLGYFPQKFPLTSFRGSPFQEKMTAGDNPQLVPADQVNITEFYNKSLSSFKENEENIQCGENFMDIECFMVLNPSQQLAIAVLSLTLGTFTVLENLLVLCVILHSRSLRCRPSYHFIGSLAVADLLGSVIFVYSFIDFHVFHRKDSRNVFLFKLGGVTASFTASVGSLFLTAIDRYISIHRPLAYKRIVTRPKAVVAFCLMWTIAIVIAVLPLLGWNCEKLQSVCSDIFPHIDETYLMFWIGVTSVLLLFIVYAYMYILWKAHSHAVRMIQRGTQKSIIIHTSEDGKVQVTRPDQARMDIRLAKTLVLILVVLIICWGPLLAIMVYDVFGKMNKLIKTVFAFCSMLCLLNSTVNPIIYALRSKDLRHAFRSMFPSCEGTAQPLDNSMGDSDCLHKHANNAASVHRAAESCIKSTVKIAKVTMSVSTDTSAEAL
Sequence of Cannabinoid receptor 2 (Homo sapiens, UniProt P34972) (P34972 whole entry): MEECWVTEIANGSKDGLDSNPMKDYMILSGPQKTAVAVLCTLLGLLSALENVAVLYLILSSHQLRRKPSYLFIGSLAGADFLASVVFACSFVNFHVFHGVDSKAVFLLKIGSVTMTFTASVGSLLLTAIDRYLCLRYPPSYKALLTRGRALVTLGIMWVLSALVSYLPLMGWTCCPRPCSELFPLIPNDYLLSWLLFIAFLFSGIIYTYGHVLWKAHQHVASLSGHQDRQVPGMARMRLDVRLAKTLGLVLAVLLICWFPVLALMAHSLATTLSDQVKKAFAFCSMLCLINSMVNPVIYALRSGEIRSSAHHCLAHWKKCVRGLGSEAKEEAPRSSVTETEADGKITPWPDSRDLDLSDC
Sequence of Cannabinoid receptor 2 (Mus musculus, UniProt P47936) (P47936 whole entry): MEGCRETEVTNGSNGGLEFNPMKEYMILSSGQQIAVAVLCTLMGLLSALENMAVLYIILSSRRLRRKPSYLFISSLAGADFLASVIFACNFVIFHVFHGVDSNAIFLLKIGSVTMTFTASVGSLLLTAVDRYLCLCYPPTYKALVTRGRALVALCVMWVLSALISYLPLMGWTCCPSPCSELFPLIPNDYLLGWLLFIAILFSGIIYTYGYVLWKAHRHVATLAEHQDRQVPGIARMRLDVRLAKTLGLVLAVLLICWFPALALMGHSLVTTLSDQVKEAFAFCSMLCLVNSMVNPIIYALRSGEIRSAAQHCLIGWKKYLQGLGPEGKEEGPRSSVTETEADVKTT

Row | Structure (SMILES) | Ratio Ki [1] | Ki (Cannabinoid receptor 1 [2]) | Ratio Ki [3] | Ki (Cannabinoid receptor 2 [4]) | Ki (Cannabinoid receptor 2 [5]) | Activity (Rattus norvegicus [6]) | EC50 (Cannabinoid receptor 1 [7]) | Activity (Rattus norvegicus [8]) | Activity (Rattus norvegicus [9]) | T (Rattus norvegicus [10]) | Activity (Rattus norvegicus [11]) | Activity (Rattus norvegicus [12]) | T (Rattus norvegicus [6])
1 | CC1(C)Oc2cc(C34CC5CC(CC(C5)C3)C4)cc(O)c2[C@@H]2C[C@H](CC=O)CC[C@H]21 | 0.8 | 13.2 nM | 2.6 | 11.2 nM | 34.3 nM | – | – | – | – | – | – | – | –
2 | CC1(C)Oc2cc(C34CC5CC(CC(C5)C3)C4)cc(O)c2[C@@H]2CC(=O)CC[C@H]21 | – | – | – | 338 nM | 250 nM | – | – | – | – | – | – | – | –
3 | CC1=CC[C@@H]2[C@@H](C1)c1c(O)cc(C34CC5CC(CC(C5)C3)C4)cc1OC2(C)C | – | – | – | – | – | inactive | 1530 nM | Active | Active | – | – | – | –
4 | CC1(C)Oc2cc(C34CC5CC(CC(C5)C3)C4)cc(O)c2[C@@H]2C[C@H](O)CC[C@H]21 | – | 23.9 nM | – | 40.5 nM | 39.4 nM | – | – | – | – | – | – | – | –
5 | CC1(C)Oc2cc(C34CC5CC(CC(C5)C3)C4)cc(O)c2[C@@H]2C[C@@H](CC=O)CC[C@H]21 | 0.4 | 17.5 nM | 0.5 | 7.8 nM | 8.1 nM | – | – | – | – | – | – | – | –
6 | CC1(C)Oc2cc(C34CC5CC(CC(C5)C3)C4)cc(O)c2[C@@H]2C[C@H](C=O)CC[C@H]21 | 0.1 | 52.9 nM | 0.5 | 5.5 nM | 25.7 nM | – | – | – | – | – | – | – | –
7 | CC1(C)Oc2cc(C34CC5CC(CC(C5)C3)C4)cc(O)c2[C@@H]2C[C@H](CO)CC[C@H]21 | 2.3 | 4.9 nM | 2.5 | 11.3 nM | 12.1 nM | – | 96 nM | – | – | 6.4 °C | Active | Dose-dependent effect | –
8 | CC1(C)Oc2cc(C34CC5CC(CC(C5)C3)C4)cc(O)c2[C@@H]2C[C@@H](O)CC[C@H]21 | – | 146 nM | – | 672 nM | 255 nM | – | – | – | – | – | – | – | –
9 | CC1(C)Oc2cc(C34CC5CC(CC(C5)C3)C4)cc(O)c2[C@@H]2C[C@@H](CCO)CC[C@H]21 | 8.9 | 40.9 nM | 0.5 | 365 nM | 21 nM | – | – | – | – | – | – | – | –
10 | CC1(C)Oc2cc(C34CC5CC(CC(C5)C3)C4)cc(O)c2-c2cc(CO)ccc21 | 22.2 | 2.1 nM | 15.4 | 46.7 nM | 32.3 nM | – | 450 nM | – | – | – | – | – | 4.1 °C
11 | CC1(C)Oc2cc(C34CC5CC(CC(C5)C3)C4)cc(O)c2[C@@H]2C[C@H](CI)CC[C@H]21 | 1.1 | 241 nM | 1.4 | 262 nM | 346 nM | – | – | – | – | – | – | – | –
12 | COc1ccc2c(c1)-c1c(O)cc(C34CC5CC(CC(C5)C3)C4)cc1OC2(C)C | 0.7 | 507 nM | 1.9 | 338 nM | 950 nM | – | – | – | – | – | – | – | –
13 | CC1(C)Oc2cc(C34CC5CC(CC(C5)C3)C4)cc(O)c2[C@@H]2C[C@H](CC#N)CC[C@H]21 | 2.1 | 48.7 nM | 1.8 | 100 nM | 87 nM | – | – | – | – | – | – | – | –
14 | CC(C)(C)C(=O)OCC1=CC[C@@H]2[C@@H](C1)c1c(O)cc(C34CC5CC(CC(C5)C3)C4)cc1OC2(C)C | 3 | 16.5 nM | 7.6 | 49.2 nM | 126 nM | – | – | – | – | – | – | – | –
15 | Cc1ccc2c(c1)-c1c(O)cc(C34CC5CC(CC(C5)C3)C4)cc1OC2(C)C | 1 | 62 nM | 0.7 | 63.5 nM | 42.2 nM | – | – | – | – | – | – | – | –
16 | CC1(C)Oc2cc(C34CC5CC(CC(C5)C3)C4)cc(O)c2[C@@H]2C[C@@H](C=O)CC[C@H]21 | 0.2 | 48.2 nM | 0.4 | 9 nM | 20.1 nM | – | – | – | – | – | – | – | –
17 | CC1(C)Oc2cc(C34CC5CC(CC(C5)C3)C4)cc(O)c2[C@@H]2C[C@@H](CO)CC[C@H]21 | 4 | 30.1 nM | 2.2 | 121 nM | 65.1 nM | – | – | – | – | – | – | – | –
18 | CC1(C)Oc2cc(C34CC5CC(CC(C5)C3)C4)cc(O)c2[C@@H]2C[C@H](CCO)CC[C@H]21 | 3.9 | 8.6 nM | 4.5 | 33.3 nM | 38.4 nM | – | – | – | – | – | – | – | –
19 | CC1(C)Oc2cc(C34CC5CC(CC(C5)C3)C4)cc(O)c2-c2cc(O)ccc21 | 6.2 | 88.6 nM | 2.8 | 551 nM | 251 nM | – | – | – | – | – | – | – | –
20 | CC1(C)Oc2cc(C34CC5CC(CC(C5)C3)C4)cc(O)c2[C@@H]2CC(CO)=CC[C@H]21 | 1.9 | 7.2 nM | 1.5 | 14 nM | 10.6 nM | – | 230 nM | – | – | – | – | – | –
21 | CO/C=C\[C@@H]1CC[C@@H]2[C@@H](C1)c1c(O)cc(C34CC5CC(CC(C5)C3)C4)cc1OC2(C)C | 2.2 | 31 nM | 2.9 | 67.2 nM | 90.3 nM | – | – | – | – | – | – | – | –
